In ChEMBL document CHEMBL4680154, “The optimization of xanthine derivatives leading to HBK001 hydrochloride as a potent dual ligand targeting DPP-IV and GPR119” (Eur J Med Chem, 2020):
Activity calls are given as the source filed them. No cut-off for these calls is given here.

Experiments:
[1] = biological target: T1, Glucose-dependent insulinotropic receptor (Homo sapiens) (UniProt Q8TDV5); experiment: Agonist activity at CREB-LBD and Gal4-DBD fused recombinant human GPR119 expressed in HEK293 cells at 1 uM by firefly luciferase assay relative to AR231453; assay type: functional, cell-based; conditions: filed as agonist
T1 sequence (whole entry): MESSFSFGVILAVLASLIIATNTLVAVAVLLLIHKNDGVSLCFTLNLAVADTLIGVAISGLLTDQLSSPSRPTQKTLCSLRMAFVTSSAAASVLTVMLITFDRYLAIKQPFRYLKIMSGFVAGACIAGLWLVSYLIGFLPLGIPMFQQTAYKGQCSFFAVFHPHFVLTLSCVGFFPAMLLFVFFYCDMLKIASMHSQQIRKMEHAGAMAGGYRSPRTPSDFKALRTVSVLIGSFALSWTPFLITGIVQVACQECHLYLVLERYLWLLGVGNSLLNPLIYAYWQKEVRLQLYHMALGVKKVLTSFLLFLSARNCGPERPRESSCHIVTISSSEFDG
Procedure, shortened: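 HEK293 cells transiently transfected with human GPR119, a Gal4-DBD/CREB-LBD fusion and a Gal4 UAS-driven luciferase reporter, then treated with compound (DMSO vehicle). Firefly luciferase luminescence read. Activation fold = compound/vehicle, expressed as percent of the AR231453 activation fold. EC50 obtained by curve fitting.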

Mus musculus [2] = experiment: Antidiabetic activity in ICR mouse assessed as reduction in blood glucose level at 30 mg/kg, po administered as single dose followed by oral glucose challenge measured after 30 mins by glucose oxidase method; assay type: functional, organism-based
Procedure, shortened: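 Overnight-fasted ICR mice given compound by oral gavage (vehicle distilled water) before a 2 g/kg oral glucose load. Tail-tip blood taken at 0, 30, 60 and 120 min; glucose measured by the glucose oxidase method. n = 10 per group, mean ± SEM.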

Mus musculus [3] = experiment: Antidiabetic activity in ICR mouse assessed as reduction in blood glucose AUC at 10 mg/kg, po administered as single dose followed by glucose challenge measured upto 120 mins by OGTT relative to control; assay type: functional; design: scale not given: the % may be the effect or the level left; conditions: time min <=120
Procedure, shortened: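 ICR mice were fasted overnight and dosed by oral gavage, with distilled water as vehicle, before an oral glucose load of 2 g/kg. Tail-tip blood was sampled at 0, 30, 60 and 120 min and glucose measured by the glucose oxidase method. AUC was compared with the vehicle group. n = 10 per group, mean ± SEM.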

SMILES	Activity [1] [%]	Activity (Mus musculus [2])	Activity (Mus musculus [3]) [%]
CC#CCn1c(N2CCC[C@@H](N)C2)nc2c1c(=O)n(CCCN1CCN(c3nc(-c4ccccc4)no3)CC1)c(=O)n2C	58	Active	–
N[C@@H](CC(=O)N1CCn2c(nnc2C(F)(F)F)C1)Cc1cc(F)c(F)cc1F [SITAGLIPTIN]	–	–	27.3
